The M2OR odorant receptor database

target: T1, OR13C4 (Homo sapiens) (UniProt Q8NGS5); conditions: stereoisomer not certain
T1 sequence (whole entry): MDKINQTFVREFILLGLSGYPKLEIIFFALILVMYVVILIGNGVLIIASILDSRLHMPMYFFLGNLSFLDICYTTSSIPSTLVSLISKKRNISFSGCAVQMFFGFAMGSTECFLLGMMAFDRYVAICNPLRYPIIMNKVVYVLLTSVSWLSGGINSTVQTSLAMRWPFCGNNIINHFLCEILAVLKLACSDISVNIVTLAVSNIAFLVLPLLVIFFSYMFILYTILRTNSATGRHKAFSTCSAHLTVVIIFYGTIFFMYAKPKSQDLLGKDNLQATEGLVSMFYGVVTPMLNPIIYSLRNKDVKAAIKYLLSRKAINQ
Outline: (§1)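 Each receptor–molecule pair is labelled responsive or non-responsive (inactive) according to whether the original authors judged the measured signal statistically different from baseline. The data were taken from the main text and supplementary material of published papers and checked for typos and inconsistencies. Assay methods differed by source, with transient luciferase assays in mammalian cell lines being common.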
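Also: active if original authors judged signal statistically different from baseline.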

Row | Compound | odorant receptor agonist call
1 | CC1CCCCCCCCCCCCC(=O)C1 (stereo not given) | inactive
2 | CCCC(S)CCOC(C)=O (stereo not given) | inactive
3 | CC1=C(O)C(=O)C(C)O1 (stereo not given) | inactive
4 | CCC1OC(=O)C(O)=C1C (stereo not given) | inactive
5 | CC(=O)c1c(C)c([N+](=O)[O-])c(C(C)(C)C)c([N+](=O)[O-])c1C | inactive
6 | CCC(S)C(C)CO (stereo not given) | inactive
7 | CCCCC(S)C(C)CO (stereo not given) | inactive
8 | Cc1cnc(C)c(C)n1 | inactive
9 | CC1=C(O)C(=O)OC1C (stereo not given) | inactive
10 | CC1=NC(C)C(C)S1 (stereo not given) | inactive
11 | CCCCCC(=O)C(C)C(C)=O (stereo not given) | inactive
12 | CCCCCCC=CCCC=O | inactive
13 | CC(CO)CS (stereo not given) | inactive
14 | CCCCCC(S)C(C)CO (stereo not given) | inactive
15 | CCC1OC(C)=C(O)C1=O (stereo not given) | inactive

target: T2, OR13C5 (Homo sapiens) (UniProt Q8NGS8); conditions: stereoisomer not certain
T2 sequence (whole entry): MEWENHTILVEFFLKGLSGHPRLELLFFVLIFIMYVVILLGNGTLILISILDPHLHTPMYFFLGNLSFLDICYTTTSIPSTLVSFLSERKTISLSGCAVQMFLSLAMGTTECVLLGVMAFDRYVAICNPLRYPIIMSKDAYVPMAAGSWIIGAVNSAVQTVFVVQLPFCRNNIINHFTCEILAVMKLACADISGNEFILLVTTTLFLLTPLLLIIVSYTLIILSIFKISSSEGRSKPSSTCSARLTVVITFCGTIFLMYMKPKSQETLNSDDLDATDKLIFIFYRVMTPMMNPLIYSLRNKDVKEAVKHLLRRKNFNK
Outline: as §1

Row | Compound | odorant receptor agonist call
16 | CC1CCCCCCCCCCCCC(=O)C1 (stereo not given) | inactive
17 | CCCC(S)CCOC(C)=O (stereo not given) | inactive
18 | CC1=C(O)C(=O)C(C)O1 (stereo not given) | inactive
19 | CCC1OC(=O)C(O)=C1C (stereo not given) | inactive
20 | CC(=O)c1c(C)c([N+](=O)[O-])c(C(C)(C)C)c([N+](=O)[O-])c1C | inactive
21 | CCC(S)C(C)CO (stereo not given) | inactive
22 | CCCCC(S)C(C)CO (stereo not given) | inactive
23 | Cc1cnc(C)c(C)n1 | inactive
24 | CC1=C(O)C(=O)OC1C (stereo not given) | inactive
25 | CC1=NC(C)C(C)S1 (stereo not given) | inactive
26 | CCCCCC(=O)C(C)C(C)=O (stereo not given) | inactive
27 | CCCCCCC=CCCC=O | inactive
28 | CC(CO)CS (stereo not given) | active
29 | CCCCCC(S)C(C)CO (stereo not given) | inactive
30 | CCC1OC(C)=C(O)C1=O (stereo not given) | inactive

target: T3, OR13C8 (Homo sapiens) (UniProt Q8NGS7); conditions: stereoisomer not certain
T3 sequence (whole entry): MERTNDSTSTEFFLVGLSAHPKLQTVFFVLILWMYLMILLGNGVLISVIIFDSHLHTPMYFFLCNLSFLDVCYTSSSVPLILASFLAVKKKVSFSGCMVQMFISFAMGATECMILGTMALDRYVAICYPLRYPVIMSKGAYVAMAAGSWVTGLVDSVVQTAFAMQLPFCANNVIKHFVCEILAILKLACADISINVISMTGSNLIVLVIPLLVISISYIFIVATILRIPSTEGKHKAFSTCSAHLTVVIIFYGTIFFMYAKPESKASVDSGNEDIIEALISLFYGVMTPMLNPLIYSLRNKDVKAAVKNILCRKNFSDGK
Outline: as §1

Row | Compound | odorant receptor agonist call
31 | CC1CCCCCCCCCCCCC(=O)C1 (stereo not given) | inactive
32 | CCCC(S)CCOC(C)=O (stereo not given) | inactive
33 | CC1=C(O)C(=O)C(C)O1 (stereo not given) | inactive
34 | CCC1OC(=O)C(O)=C1C (stereo not given) | inactive
35 | CC(=O)c1c(C)c([N+](=O)[O-])c(C(C)(C)C)c([N+](=O)[O-])c1C | inactive
36 | CCC(S)C(C)CO (stereo not given) | inactive
37 | CCCCC(S)C(C)CO (stereo not given) | inactive
38 | Cc1cnc(C)c(C)n1 | inactive
39 | CC1=C(O)C(=O)OC1C (stereo not given) | inactive
40 | CC1=NC(C)C(C)S1 (stereo not given) | inactive
41 | CCCCCC(=O)C(C)C(C)=O (stereo not given) | inactive
42 | CCCCCCC=CCCC=O | inactive
43 | CC(CO)CS (stereo not given) | inactive
44 | CCCCCC(S)C(C)CO (stereo not given) | inactive
45 | CCC1OC(C)=C(O)C1=O (stereo not given) | inactive

target: T4, OR13C9 (Homo sapiens) (UniProt Q8NGT0); conditions: stereoisomer not certain
T4 sequence (whole entry): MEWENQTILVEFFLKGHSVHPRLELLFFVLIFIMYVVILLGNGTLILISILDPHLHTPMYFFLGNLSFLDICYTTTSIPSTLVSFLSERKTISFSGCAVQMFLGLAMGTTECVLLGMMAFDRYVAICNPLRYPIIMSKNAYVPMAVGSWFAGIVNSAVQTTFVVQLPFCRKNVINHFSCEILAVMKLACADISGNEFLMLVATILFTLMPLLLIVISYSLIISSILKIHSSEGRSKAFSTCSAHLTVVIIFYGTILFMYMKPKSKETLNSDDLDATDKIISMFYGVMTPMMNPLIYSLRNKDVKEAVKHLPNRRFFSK
Outline: as §1

Row | Compound | odorant receptor agonist call
46 | CC1CCCCCCCCCCCCC(=O)C1 (stereo not given) | inactive
47 | CCCC(S)CCOC(C)=O (stereo not given) | inactive
48 | CC1=C(O)C(=O)C(C)O1 (stereo not given) | inactive
49 | CCC1OC(=O)C(O)=C1C (stereo not given) | inactive
50 | CC(=O)c1c(C)c([N+](=O)[O-])c(C(C)(C)C)c([N+](=O)[O-])c1C | inactive
51 | CCC(S)C(C)CO (stereo not given) | inactive
52 | CCCCC(S)C(C)CO (stereo not given) | inactive
53 | Cc1cnc(C)c(C)n1 | inactive
54 | CC1=C(O)C(=O)OC1C (stereo not given) | inactive
55 | CC1=NC(C)C(C)S1 (stereo not given) | inactive
56 | CCCCCC(=O)C(C)C(C)=O (stereo not given) | inactive
57 | CCCCCCC=CCCC=O | inactive
58 | CC(CO)CS (stereo not given) | inactive
59 | CCCCCC(S)C(C)CO (stereo not given) | active
60 | CCC1OC(C)=C(O)C1=O (stereo not given) | inactive
